# The campaign covered roughly 2,500 compounds. About 1,200 (48%) were called active. So high a share suggests a set chosen from earlier hits. Some of the results follow. Values without a mark were called inactive.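 The calls were made as follows: active = mean activation above the low control average plus 3 SD, as set in the primary screen (cut at about 12% in these data); inactive = the rest.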
# Biological target: Troponin I, cardiac muscle (Homo sapiens) + Troponin T, cardiac muscle (Homo sapiens) + Troponin C, slow skeletal and cardiac muscles (Homo sapiens) (UniProt P19429+P45379+P63316)
# Assay: cardiac RTF calcium sensitivity activators, confirmation, biochemical, IANBD-TnC fluorescence, triplicate (AID 504383);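 also: 0% = DMSO at 0.472 mM calcium and 100% = DMSO at 2.9 mM calcium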
# Details: IANBD-labeled cardiac RTF, Ca2+ sensitivity fluorescence; at 7.2 µM; hits give high values; scaled from EC20 to saturating calcium; tested at EC20 calcium, 0.472 mM
# Outline: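 Assay system: labelled regulated thin filament protein complex; schedule: 15 min compound incubation with filaments at 25 °C; benchmarks: low control EC20 calcium, high control EC100 calcium; reagent: Ca2+ 0.472 mM, EC20 level; doses: one dose, 7.2 µM nominal; evaluation: fluorescence gain scaled between EC20 and EC100 calcium controls; signal: filament fluorescence intensity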
row,SMILES,activation
1,CCOC(=O)c1ccc(-c2c(-c3ccc4c(c3)OCO4)noc2C)cc1F,12% (active)
2,CCN1C(=O)[C@@H]2[C@@H](c3ccc(-c4cccc(Cl)c4)cc3)N3CCC[C@@]3(C(=O)OC)[C@@H]2C1=O,14% (active)
3,CCOC(=O)c1c(C)oc2c1c(C=NCCO)c(O)c1ccccc12,4.94%
4,COc1ccc(/C=C2\SC(=S)N(CCCC(=O)Nc3ccccc3C(=O)O)C2=O)cc1OC,28.5% (active)
5,CC(C)c1ccc(/C=C2\Oc3c(ccc(O)c3CN3CCN(C)CC3)C2=O)cc1,7.76%
6,O=[n+]1c2c(n([O-])c3cc(F)c(N4CCCC4)cc31)CCC2,92% (active)
7,CCOC(=O)C1CCCN(C(=O)c2cccc(S(=O)(=O)N3CC(C)OC(C)C3)c2)C1 (configuration not stated),-1.51%
8,Cc1noc(C)c1S(=O)(=O)N(C)C[C@H]1Oc2ccc(NC(=O)CCC(F)(F)F)cc2C(=O)N([C@H](C)CO)C[C@@H]1C,10.2%
9,N=c1oc2ccccc2cc1-c1nc(-c2ccccc2)cs1,4.19%
10,CCN(CC)C(=O)c1ccc(/C=C/c2c[nH]c3ccccc23)[n+](C)c1,11.1%
11,COCCN1C(=O)/C(=C/c2ccc(N3CCCC3)cc2)SC1=S,15.2% (active)
12,CCOC(=O)CCC(=O)NCc1ccc2c(c1)cc(C)n2C,11.9% (active)
13,CCOc1ccc(Nc2nc(N)c([N+](=O)[O-])c(NCc3ccccc3)n2)cc1,7.49%
14,Cc1ccc(-c2ccc(OC(=O)c3ccc(=O)[nH]c3)c(C)c2)cc1,28.2% (active)
15,CCOC(=O)c1c(NC(=S)N2CCN(C)CC2)sc2c1CCN(C(=O)OCC)C2,7.96%
16,CCOc1ccc(CN2CCN(C/C=C/c3ccc(OC)cc3)CC2CCO)cc1 (configuration not stated),7.69%
17,CC(C)OC(=O)CC(=O)CSc1nc(-c2ccc(F)cc2)cc(-c2ccccc2)c1C#N,38.9% (active)
18,CCN(CC)c1ccc2cc(-c3nnc(-c4ccncc4)o3)c(=O)oc2c1,18.1% (active)
19,CNc1ccccc1C(C)(C)c1cc(C)[nH]n1,28.3% (active)
20,COC(C(=O)Nc1c(F)cccc1F)c1ccccc1 (configuration not stated),13.6% (active)
21,Cn1cccc1/C=C1\SC(=S)N(NC(=O)c2ccc(Cl)cc2)C1=O,16.8% (active)
22,COc1ccc(Cn2nnc3ccccc32)cc1,8.45%
23,COC(=O)c1c(-c2ccc(OC)c(OC)c2)csc1N,13% (active)

row,SMILES,activation
1,Cc1cccc(OCCNc2ccc(C(F)(F)F)cc2[N+](=O)[O-])c1,159% (active)
2,COc1cc(/C=C2\CC/C(=C\c3ccc(OCCO)c(OC)c3)C2=O)ccc1OCCO,7.54%
3,O=C(COC(=O)C1CCC(=O)N1)Nc1ccc(Oc2ccccc2)cc1 (configuration not stated),5.98%
4,CCN(CC)c1ccc(/C=C2\SC(N)=NC2=O)cc1,108% (active)
5,CN(C)CCNc1ccc2ncn3c4ccc(O)cc4c(=O)c1c23,11.4%
6,CC[N+](C)(C)c1cccc(O)c1,3.39%
7,COc1ccc(CNc2oc(COc3ccccc3)nc2C#N)cc1,62.4% (active)
8,NC(=O)c1c(NC(=O)C2COc3ccccc3O2)sc2c1CCN(Cc1ccccc1)C2 (configuration not stated),5.35%
9,CCN(CC)CCCC(C)n1c2nc(=O)[nH]c(=O)c-2nc2cc(Cl)ccc21 (configuration not stated),7.49%
10,CN(C)c1ccc(/C=C2\N=C(C(C)(C)C)OC2=O)cc1,7.46%
11,N#Cc1ccccc1OCC(=O)OCC(=O)c1ccc2c(c1)NC(=O)CO2,21.9% (active)
12,Cc1noc(C)c1C(=O)Nc1nc2ccccc2s1,28.4% (active)
13,N=C1/C(=C\c2coc3ccccc3c2=O)C(=O)N=C2SC(c3ccncc3)=NN12,22.9% (active)
14,CCN(c1ccccc1)S(=O)(=O)c1ccc(OC)c(NC(=O)Cn2cnc3c2c(=O)n(C)c(=O)n3C)c1,18.8% (active)
15,COc1ccc(N=Cc2c(O)c3ccccc3n2C(C)=O)cc1,13.7% (active)
16,COC(=O)C1CCN(C(=O)CN2C(=O)c3ccccc3S2(=O)=O)CC1,2170% (active)
17,Cc1ccc(N2C(=O)c3cccc4c(N)ccc(c34)C2=O)c2cccnc12,9.53%
18,CCN1C/C(=C/c2ccc(N3CCOCC3)cc2)C(=O)/C(=C/c2ccc(N3CCOCC3)cc2)C1,4.14%
19,COc1c(O)cccc1-c1nnn(CCC(=O)OCC(=O)c2ccccc2)n1,53.4% (active)
20,O=C(Cn1c(=O)oc2cc(S(=O)(=O)N3CCCC3)ccc21)N1CCc2ccccc2C1,10.4%
21,COC(=O)CN(c1cc(OC)ccc1OC)S(=O)(=O)c1ccc(OC)c(OC)c1,14.6% (active)
22,O=C(c1ccc(Cn2cc([N+](=O)[O-])cn2)o1)N1N=C(C(F)F)CC1(O)C(F)F (configuration not stated),14.1% (active)
23,O=C1c2cccc3c(N4CCCCC4)ccc(c23)C(=O)N1CCO,185% (active)

row,SMILES,activation
1,O=c1[nH]c2ccccc2nc1/C=C/c1ccc(F)cc1,9.41%
2,CCN(C(=O)CSc1nnc(COc2ccccc2F)n1N)c1c(N)n(Cc2ccccc2)c(=O)[nH]c1=O,1020% (active)
3,Cc1cc(=O)oc(C)c1C(=O)Nc1ccc2ncccc2c1,6.03%
4,COc1ccccc1Nc1ncc(C(=O)N2CCC(C(N)=O)CC2)c2ccccc12,10.5%
5,CCOC(=O)c1c(NCC(C)C)c2ccccc2[nH]c1=O,183% (active)
6,CN1C(=O)/C(=C\c2ccc(N(C)C)cc2)OC1=S,223% (active)
7,CC1(C)CCN2CCC(C)(C)c3c(O)ccc1c32,42.4% (active)
8,COc1cccc(OCCCn2cc(/C=C3/C(=N)N4C=C(C)SC4=NC3=O)c3ccccc32)c1,9.3%
9,CCOc1ccc(C2OC34CCCCC3C(C#N)(C#N)C2(C#N)C(=N)O4)cc1OC (configuration not stated),7.44%
10,Oc1[nH]c2ccccc2c1N=Nc1ccccc1F,2.72%
11,N#Cc1c(NC(=O)C2CC=CCC2C(=O)O)sc2c1CCCCCC2 (configuration not stated),6.81%
12,CCOCCCn1c(=NC(=O)c2cccs2)c(C#N)cc2c(=O)n3cccc(C)c3nc21,19% (active)
13,CC(C)=CCC/C(C)=C/Cc1c(O)ccc(C(=O)/C=C/c2ccc(O)cc2)c1O,563% (active)
14,COc1ccc(OC)c(C2=C/C(=C/c3ccccn3)C(=O)O2)c1,6.12%
15,N=C1/C(=C\c2coc3ccccc3c2=O)C(=O)N=C2SC=CN12,12.3% (active)
16,c1ccc(-c2nc(-c3ccco3)n3ccccc23)cc1,1.15%
17,Cc1ccc(NC2OC(C(O)CO)C(O)C2O)cc1[N+](=O)[O-] (configuration not stated),8.56%
18,CCN1C(=O)/C(=C/C=C2/SCCN2C)SC1=S,42.9% (active)
19,COC(=O)Cc1ccc(NC(=S)NCCCN2CCOCC2)cc1,2.97%
20,O=C(c1cccs1)N1CCN=C1SCc1cccc(F)c1,0.56%
21,COc1ccc(C2(CNC(C)=O)CCCC2)cc1OC,3.15%
22,CCCC[C@H]1COCCS(=O)(=O)N1Cc1ccc(F)cc1,0.38%
23,CN(/N=C/c1ccc(N(C)C)cc1)C1=NS(=O)(=O)c2ccccc21,32.9% (active)

row,SMILES,activation
1,COc1ccc(OC)c(/C=C2/Sc3ccccc3C2=O)c1,5.85%
2,Cc1ccc(NC(=O)/C(C#N)=C/c2ccc(C)s2)c(C)c1,-3.42%
3,Cc1ccsc1C1C=C(c2cccc(Br)c2)Nc2ncnn21 (configuration not stated),1.58%
4,COc1cccc(F)c1C(=O)NC(=O)Nc1ccc2nc(C)oc2c1,252% (active)
5,O=S(=O)(/N=C(/Nc1nc2ccccc2s1)c1ccccc1)c1ccc(F)cc1,11.4%
6,C/C(=N/NC(=O)c1cc(C)[nH]n1)c1ccco1,14.3% (active)
7,C#CCOCCOCCOCCNc1nc(N2CCN(C(=O)Cn3cc(CCCCN)nn3)CC2)nc(N2CCN(C(=O)Cn3cc(CC(C)O)nn3)CC2)n1 (configuration not stated),5.79%
8,COc1ccc(/C=N/NC(=O)c2cccc([N+](=O)[O-])c2)cc1O,15.3% (active)
9,Cc1ccc(NC(=O)Cn2ccnc2)cc1C,6.24%
10,N#Cc1ccccc1NC(=O)CNc1ccc(Cl)c(C(F)(F)F)c1,8.37%
11,CN(C)c1ccc(N=Cc2nc(-c3ccccc3)oc2O)cc1,37.2% (active)
12,CCN(CC(=O)N1CCCC1)S(=O)(=O)c1ccc(OC)cc1,262% (active)
13,COc1ccc(CC(=O)NNC(=O)c2ccncc2)cc1,8.9%
14,COc1ccc(C2=NN(C(=O)CSc3ncccn3)C(c3ccc(C)cc3)C2)cc1 (configuration not stated),505% (active)
15,CCOc1ccc2nc3cc(NCc4ccc(OC)cc4)ccc3c(N)c2c1,4.24%
16,Cc1cccc(CN2C(=O)N/C(=C/c3ccc(C)s3)C2=O)c1,8.39%
17,Cc1cccc(-n2c(C)cc(C=C3C(=O)c4ccccc4C3=O)c2C)c1,1.06%
18,CCCOc1ccc(Cn2c(=O)oc3ccc(C)cc32)cc1OC,23.1% (active)
19,Cc1ccc(CNc2cccnc2)cc1,1.46%
20,CCN(CC)C(=O)Cn1c(C)c(/C=C/c2cc[n+](C)cc2)c2ccccc21,6.95%
21,O=C(/C=C/c1cn(CC(O)CN2CCCCC2)c2ccccc12)c1cccs1 (configuration not stated),55.5% (active)
22,S=C(Nc1ccc(Cl)cc1)N(CCCN1CCOCC1)Cc1ccco1,11.2%
23,CCCN1C(=O)/C(=C\C=C2\N(CC)c3ccccc3C2(C)C)SC1=S,10.1%
